Measured values from ChEMBL document CHEMBL4004811, “Enantiodivergence in the Biosynthesis of Bromotyrosine Alkaloids from Sponges?” (2017).
Activity calls are given as the source filed them. No cut-off for these calls is given here.

Experiments:
Format in all cases: functional
[1] = system: Escherichia coli; assay: Antimicrobial activity against Escherichia coli ATCC 25922 after 18 hrs by MTT dye based TLC assay
In short: (§1)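 Overlay TLC bioautography: compounds applied on TLC plates and overlaid with the bacterial culture. Activity is reported as the minimum inhibitory quantity (MIQ), in μg of compound.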

[2] = system: Staphylococcus aureus; assay: Antimicrobial activity against methicillin-sensitive Staphylococcus aureus ATCC 29213 after 18 hrs by MTT dye based TLC assay; in short: as §1
[3] = system: Staphylococcus aureus; assay: Antimicrobial activity against multidrug-resistant Staphylococcus aureus after 18 hrs by MTT dye based TLC assay
In short: (§2)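 Overlay TLC bioautography: samples applied to TLC plates and overlaid with the bacterial culture. The panel covered three S. aureus strains and one E. coli strain. Activity is read as minimum inhibitory quantity (MIQ, μg per spot).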

[4] = system: Staphylococcus aureus; assay: Antimicrobial activity against methicillin-resistant Staphylococcus aureus ATCC BAA1026 after 18 hrs by MTT dye based TLC assay; in short: as §2

Compound	Activity [1]	Activity [2]	Activity [3]	Activity [4]	MIC [3]	MIC [4]	MIC [2]
COC1=C(Br)[C@@H](O)[C@]2(C=C1Br)CC(C(=O)NCCCOc1c(Br)cc(C/C(=N\O)C(=O)NCCc3cnc(N)[nH]3)cc1Br)=NO2	inactive	Active	Active	Active	–	–	–
CN[C@H](CC(C)C)C(=O)N[C@H]1C(=O)N[C@@H](CC(N)=O)C(=O)N[C@H]2C(=O)N[C@H]3C(=O)N[C@H](C(=O)N[C@H](C(=O)O)c4cc(O)cc(O)c4-c4cc3ccc4O)[C@H](O)c3ccc(c(Cl)c3)Oc3cc2cc(c3O[C@@H]2O[C@H](CO)[C@@H](O)[C@H](O)[C@H]2O[C@H]2C[C@](C)(N)[C@H](O)[C@H](C)O2)Oc2ccc(cc2Cl)[C@H]1O [VANCOMYCIN]	–	–	–	–	0.63 µg	0.63 µg	–
COC1=C(Br)[C@@H](O)[C@]2(C=C1Br)CC(C(N)=O)=NO2	inactive	Active	Active	Active	–	–	–
COC1=C(Br)[C@@H](O)[C@]2(C=C1Br)CC(C(=O)NCCc1ccc(O)c(Br)c1)=NO2	inactive	–	Active	Active	–	–	0.31 µg
COC1=C(Br)[C@@H](O)[C@]2(C=C1Br)CC(C(=O)NCCc1cc(Br)c(O)c(Br)c1)=NO2	inactive	–	Active	Active	–	–	0.31 µg
COC1=C(Br)[C@@H](O)[C@]2(C=C1Br)CC(C(=O)NCCCOc1c(Br)cc(CCN)cc1Br)=NO2	inactive	Active	Active	Active	–	–	–
CNCCCOc1c(Br)cc(CCNC(=O)/C(Cc2ccc(OC)c(Br)c2)=N/O)cc1Br	inactive	Active	Active	Active	–	–	–
CCOC1(CCCNC(=O)C2=NO[C@@]3(C=C(Br)C(OC)=C(Br)[C@H]3O)C2)N=C(N)NC1=O (mixture of isomers)	inactive	Active	Active	Active	–	–	–
COc1ccc(C/C(=N\O)C(=O)NCCc2cc(Br)c(OCCCN(C)C)c(Br)c2)cc1Br	inactive	Active	Active	Active	–	–	–
COC1=C(Br)[C@@H](O)[C@]2(C=C1Br)CC(C(=O)NCCCOc1c(Br)cc(CC(N)C(=O)O)cc1Br)=NO2 (some centres not stated)	inactive	Active	Active	Active	–	–	–
COC1=C(Br)[C@@H](O)[C@]2(C=C1Br)CC(C(=O)NCCCC(=O)O)=NO2	inactive	Active	Active	Active	–	–	–
